Assay outcomes (PubChem BioAssay)
Lmaj promast = reduces viability of Leishmania major promastigotes; resazurin fluorescence viability; inhibition, % at 10 µM; actives 9% (n = 200,000); AID 1063; in the data active means inhibition above about 50%;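 further: promastigotes grown with compound for 44 hours at 28 °C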
bCat KO growth = beta-catenin-lacking colon tumor cell growth suppression. HCT116 beta-catenin knockout viability, CellTiter-Glo, 60 h; hits give low values. viability, % at 10 µM. actives 1.5% (n = 140,000);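 active means viability at or under a set limit, the compound median less 4 SD, cut at about 6% in these data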
PMI activator = activators of human phosphomannose isomerase. P34949. AID 1214. actives 0.005% (n = 190,000). activation factor at 20 µM. purified human PMI, coupled resazurin fluorescence, 20 min; hits give high values; 1 = vehicle control, 0 substrate-free wells;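 active means activation factor of 2 or more at 20 µM, relative to plate controls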
Target sequence (P34949 whole entry, looked up): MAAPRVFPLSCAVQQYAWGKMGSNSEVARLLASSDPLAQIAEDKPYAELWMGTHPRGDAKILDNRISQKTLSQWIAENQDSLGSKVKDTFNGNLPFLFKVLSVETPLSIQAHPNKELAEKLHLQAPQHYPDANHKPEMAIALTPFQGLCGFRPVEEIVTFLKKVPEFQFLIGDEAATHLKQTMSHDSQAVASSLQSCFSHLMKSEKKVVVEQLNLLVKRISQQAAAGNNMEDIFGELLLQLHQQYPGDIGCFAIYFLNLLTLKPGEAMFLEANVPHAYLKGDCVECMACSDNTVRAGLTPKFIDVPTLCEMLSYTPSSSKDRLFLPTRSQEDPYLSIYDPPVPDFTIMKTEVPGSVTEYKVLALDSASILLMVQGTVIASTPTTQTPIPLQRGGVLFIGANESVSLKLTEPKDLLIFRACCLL
PMI act hi M6P = increases human PMI activity with near-saturating mannose 6-phosphate. AID 1216. coupled PMI enzyme assay, resazurin fluorescence, 20 min; hits give high values; 1 = untreated enzyme, 0 = substrate-free blank. actives 0.34% (n = 190,000). activation factor at 20 µM. P34949;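 active means activation factor of 2 or more at 20 µM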
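Test system – human PMI in coupled enzyme assay · Timing – 20 min incubation at room temperature · Detection – Diaphorase-driven resazurin-to-resorufin fluorescence, excitation 544, emission 590 nm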
HCT116 PTEN-null = growth suppressors of cells with PTEN tumor suppressor deletion; HCT116 PTEN-null viability, CellTiter-Glo, 60 h; hits give low values; viability, % at 10 µM; actives 1.2% (n = 140,000);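 active means viability at or below a set limit, 4 SD under the median of all tested compounds, cut at about 3.7% in these data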;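 further: PTEN knockout HCT116 line with beta catenin targeted HCT116 as companion control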
Of the large screens only hits and unclear results are named; the others gave an inactive call. Compounds with a hit are over-represented: about 9.6% of the library has one in this group of screens.

CNC(=O)COc1ncnc2sccc12	none
CCc1ccc2c(c1)C(c1ccc([N+](=O)[O-])cc1)=NNC(c1ccc(Br)cc1)=N2	none
Cn1c(=O)n(C)c2cc(NC(=O)CCl)ccc21	none
O=C(CSc1nc(C2CC2)nc2ccccc12)N1c2ccccc2Sc2ccccc21	Lmaj promast 50
CC1CCCN(C(=O)C(C)Sc2nc(-c3ccccc3)cc(C(F)(F)F)n2)C1 (configuration not stated)	none
O=C(Nc1ncc(Cc2cccc(Cl)c2)s1)c1cccs1	Lmaj promast 84
CSc1cnc2c(=O)n(C)c(=O)[nH]c2n1	none
Cc1cc(=O)n(CCCO)c(O)c1C#N	none
C=CCc1cc(C=O)cc(OC)c1OCc1c(Cl)cccc1Cl	Lmaj promast 79.2
O=C(NNC(=O)c1cccnc1SCc1cccc([N+](=O)[O-])c1)c1ccc(F)cc1	none
Cc1cccc(OCCn2c(=O)n(C)c3ccccc32)c1	none
CC(C)CC(c1nnnn1C1CCCCC1)N1CCN(c2ncccn2)CC1 (configuration not stated)	Lmaj promast 63
Cc1[nH]n(-c2c(Cl)cc(Cl)cc2Cl)c(=O)c1C=Nc1ccc(S(=O)(=O)N2CCOCC2)cc1	none
C=C(C(=O)c1ccccc1)C(C)C(=C)C(=O)c1ccccc1	Lmaj promast 100, bCat KO growth 2.4, HCT116 PTEN-null 1.4
COc1cccc(C(c2nnnn2Cc2ccco2)N2CCN(c3cccc(C)c3C)CC2)c1OC (configuration not stated)	Lmaj promast 58.3
Cc1cccc(OCC(=O)N/N=C/c2cc([N+](=O)[O-])ccc2N2CCOCC2)c1	Lmaj promast 86.7
CC1=C(C#N)c2nc(N)c(C#N)c(C)c2/C1=C\c1ccc(C)cc1	Lmaj promast 100, bCat KO growth 3.2, HCT116 PTEN-null 1.9
O=C(Nc1ccc(C(=O)N2CCOCC2)cc1)c1cccc([N+](=O)[O-])c1	none (no result: bCat KO growth, HCT116 PTEN-null)
CC1(C)CC(=O)c2sc(NC(=O)c3ccccc3)nc2C1	none (no result: bCat KO growth, HCT116 PTEN-null)
Cc1ccccc1C(=O)N/N=C/c1ccccn1	none
Cc1ccc(S(=O)(=O)Nc2ccc(S(=O)(=O)Nc3ncccn3)cc2)cc1	none
CSc1cccc(NC(=S)N2CCC(N(C)C(C)C)CC2)c1	Lmaj promast 62.2 (no result: bCat KO growth, HCT116 PTEN-null)
CCOC(=O)c1c(C)oc2c1c(C(c1cccnc1)N1CCCCC1)c(O)c1ccccc12 (configuration not stated)	Lmaj promast 98
CN1CCN(c2ccc(C(=O)c3ccccc3)cc2[N+](=O)[O-])CC1	Lmaj promast 81
CC1=C(C)CC2(SC1)C(=O)N(c1ccccc1)N=C2N (configuration not stated)	none (no result: bCat KO growth, HCT116 PTEN-null)
COc1cccc(-c2nc(NC(C)C)c3ccccc3n2)c1O	Lmaj promast 56
O=C(Nc1nnc(SCc2ccc(F)cc2)s1)c1cccnc1Cl	none (no result: bCat KO growth, HCT116 PTEN-null)
CCCN(CCC)c1nc2ccccc2nc1C(C#N)C(=O)OC(C)COC (configuration not stated)	Lmaj promast 65.6 (no result: PMI activator, PMI act hi M6P)
COC(=O)c1ccc(CN2CCN(Cc3ccc(F)cc3)C(CCO)C2)cc1 (configuration not stated)	Lmaj promast 59.2 (no result: bCat KO growth, HCT116 PTEN-null)
CCOC(=O)Cn1c(=NC(=O)C2COc3ccccc3O2)sc2cc(S(N)(=O)=O)ccc21 (configuration not stated)	none
Clc1cccc(-c2ccc(CNCCCN3CCOCC3)o2)c1	Lmaj promast 77.1 (no result: bCat KO growth, HCT116 PTEN-null)
COc1ccc(CNCc2cccc(Cl)c2)cc1	Lmaj promast 65.8
O=C(CC1NCCNC1=O)Nc1cccc([N+](=O)[O-])c1 (configuration not stated)	none (no result: bCat KO growth, HCT116 PTEN-null)
CCCCNC(=O)C1CCN(C/C(C)=C/c2ccccc2)CC1	Lmaj promast 91
CC(=O)Nc1ccc(CN2CCCC(C(=O)c3cccc(C(F)(F)F)c3)C2)cc1 (configuration not stated)	none (no result: bCat KO growth, HCT116 PTEN-null)
O=C(N/N=C/c1ccc2c(c1)OCO2)c1sc2cccc(Cl)c2c1Cl	none
Cc1cccc(C2=NC(C(F)(F)F)(C(F)(F)F)c3c(n(-c4ccc(F)cc4)c(=O)[nH]c3=O)N2)c1	Lmaj promast 74.5
C=CCc1cc(Cl)ccc1OCCN1CC(C)OC(C)C1 (configuration not stated)	Lmaj promast 82.9 (no result: bCat KO growth, HCT116 PTEN-null)
CCN(CC)CCCNC(=O)C1CCN(C(=O)c2cc3sccc3n2Cc2ccc(F)cc2)CC1	Lmaj promast 99
O=C(c1ccc(-n2cnnn2)cc1)N1CCCCC1	none
O=C(Cn1cc(S(=O)(=O)Cc2ccccc2)c2ccccc21)Nc1ccccc1	none
C=CCn1c(-c2cc3cccc(OC)c3o2)n[nH]c1=S	none (no result: bCat KO growth, HCT116 PTEN-null)
O=C(C1CCCN(CCCc2ccccc2)C1)N1CCCCC1 (configuration not stated)	none
CC(=O)N1CCN(C(=O)COc2ccc(Br)cc2)CC1	none
Cc1cc(/C=N/n2cnnc2)c(C)n1-c1ccc(OCc2ccccc2F)cc1	Lmaj promast 77.2
CCN(CC)c1ccc(/C=N/NC(=O)c2cccc(S(=O)(=O)Nc3ccccc3OC)c2)c(O)c1	Lmaj promast 100.1, bCat KO growth 5.3
Cc1cccc(CN2CCN(Cc3cccc(-n4cccn4)c3)CC2CCO)n1 (configuration not stated)	none (no result: bCat KO growth, HCT116 PTEN-null)
CC1(C)Cc2c(sc3c2c(=N)n(Cc2ccco2)c(=O)n3Cc2ccccc2)CO1	Lmaj promast 82
CCOC(=O)C1=C(C)NC(C)=C(C(=O)OCC)C1c1cccs1	none
C=CCn1nnnc1-c1cc(Cl)cc(Cl)c1	none (no result: bCat KO growth, HCT116 PTEN-null)
O=C(CCN1CCN(CCO)CC1)Nc1ccc(OCc2ccccc2)cc1	Lmaj promast 61
CCOC(=O)CSc1nc(=O)n2cccc(C)c2n1	none (no result: bCat KO growth, HCT116 PTEN-null)
CCOC(=O)c1ccc(NC(=O)Cn2nnc(-c3ccccc3F)n2)cc1	Lmaj promast 60.9
CCN1c2ccccc2-c2nc3ccccc3n2C1c1cccs1 (configuration not stated)	Lmaj promast 95.7
O=[N+]([O-])c1ccc(Cl)c(CN2CCC(O)CC2)c1	Lmaj promast 62
CC1CN(c2snnc2C=C2C(=O)OC(C)(C)OC2=O)CC(C)O1 (configuration not stated)	none (no result: bCat KO growth, HCT116 PTEN-null)
Cc1ccc(NC(=O)c2ccc(NS(=O)(=O)c3c(C)noc3C)cc2)cc1C	none
CN1C(=O)/C(=C/c2ccccc2OCc2ccccc2F)NC1=S	Lmaj promast 62
N#CC(C#N)=C1NC2(CCCC2)Cc2ccccc21	Lmaj promast 85
CC(=O)N1CCc2cc(Br)cc(S(=O)(=O)NCCCN3CCCC(C)C3)c21 (configuration not stated)	Lmaj promast 99.8
CC(C)(C)S(=O)(=O)c1cnc2c(-c3ccc(Cl)cc3)cnn2c1N	bCat KO growth 2.6, HCT116 PTEN-null 1.7
Clc1ccc(C(c2nnnn2C2CCCC2)N2CCN(c3nc4ccccc4s3)CC2)cc1 (configuration not stated)	Lmaj promast 96.8 (no result: bCat KO growth, PMI activator, PMI act hi M6P, HCT116 PTEN-null)
Cc1ccc(S(=O)(=O)Nc2ccc3c(c2)nc2n3CCN(Cc3ccccc3)C2)cc1	Lmaj promast 99.2, PMI act hi M6P 2.2
Cc1ccc(NC(=O)C(Nc2cccc(C)c2)c2ccccc2)cc1 (configuration not stated)	Lmaj promast 59
CCCCCNC(=O)N[C@H](C(=O)O)C(C)C	none
CSc1cccc(NS(=O)(=O)c2ccc(F)cc2)c1	Lmaj promast 55
